Laboratory results reported in ChEMBL document CHEMBL3414543, “Novel series of benzoquinones with high potency against 5-lipoxygenase in human polymorphonuclear leukocytes” (Eur J Med Chem, 2015).

Assays:
[1] = biological target: T1, Polyunsaturated fatty acid lipoxygenase ALOX15 (Homo sapiens) (UniProt P16050); test: Inhibition of 15-LOX-1 in human blood PMNL assessed as remaining activity by measuring 15-HETE synthesis at 10 uM
T1 sequence (whole entry): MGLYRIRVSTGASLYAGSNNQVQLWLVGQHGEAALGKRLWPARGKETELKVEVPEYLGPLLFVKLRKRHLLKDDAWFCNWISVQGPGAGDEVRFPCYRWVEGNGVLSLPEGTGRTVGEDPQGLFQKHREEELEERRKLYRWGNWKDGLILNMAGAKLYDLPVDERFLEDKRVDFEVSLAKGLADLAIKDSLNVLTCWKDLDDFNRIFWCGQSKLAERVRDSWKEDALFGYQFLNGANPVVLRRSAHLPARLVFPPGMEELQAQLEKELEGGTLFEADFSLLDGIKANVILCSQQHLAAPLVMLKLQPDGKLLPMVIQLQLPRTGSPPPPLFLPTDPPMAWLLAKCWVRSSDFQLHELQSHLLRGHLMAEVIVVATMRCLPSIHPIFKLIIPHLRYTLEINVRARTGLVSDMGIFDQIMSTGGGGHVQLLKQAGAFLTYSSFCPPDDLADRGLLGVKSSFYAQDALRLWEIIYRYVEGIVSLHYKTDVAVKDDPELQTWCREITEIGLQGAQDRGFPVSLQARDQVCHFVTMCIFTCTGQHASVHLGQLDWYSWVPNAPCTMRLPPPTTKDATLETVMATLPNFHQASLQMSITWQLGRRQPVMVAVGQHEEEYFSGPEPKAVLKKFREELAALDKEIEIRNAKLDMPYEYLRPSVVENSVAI
Summary of the method: (§1)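 PMNL isolated from heparinized blood of fasted healthy donors by dextran sedimentation and Nycoprep centrifugation, with hypotonic lysis of erythrocytes. Cells at 5 × 10⁶ in 1 ml PBS pH 7.4 with 1 mg/ml glucose and 1 mM CaCl₂, preincubated 15 min at 37 °C with compound or 0.1% DMSO vehicle, then stimulated 10 min at 37 °C. 12-HETE or 15-HETE formation measured.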

[2] = biological target: T2, Polyunsaturated fatty acid 5-lipoxygenase (Homo sapiens, UniProt P09917); test: Inhibition of human recombinant 5-LOX expressed in Escherichia coli BL21 incubated for 10 mins in presence of arachidonic acid by RP-HPLC based cell-free assay
T2 sequence (P09917 whole entry): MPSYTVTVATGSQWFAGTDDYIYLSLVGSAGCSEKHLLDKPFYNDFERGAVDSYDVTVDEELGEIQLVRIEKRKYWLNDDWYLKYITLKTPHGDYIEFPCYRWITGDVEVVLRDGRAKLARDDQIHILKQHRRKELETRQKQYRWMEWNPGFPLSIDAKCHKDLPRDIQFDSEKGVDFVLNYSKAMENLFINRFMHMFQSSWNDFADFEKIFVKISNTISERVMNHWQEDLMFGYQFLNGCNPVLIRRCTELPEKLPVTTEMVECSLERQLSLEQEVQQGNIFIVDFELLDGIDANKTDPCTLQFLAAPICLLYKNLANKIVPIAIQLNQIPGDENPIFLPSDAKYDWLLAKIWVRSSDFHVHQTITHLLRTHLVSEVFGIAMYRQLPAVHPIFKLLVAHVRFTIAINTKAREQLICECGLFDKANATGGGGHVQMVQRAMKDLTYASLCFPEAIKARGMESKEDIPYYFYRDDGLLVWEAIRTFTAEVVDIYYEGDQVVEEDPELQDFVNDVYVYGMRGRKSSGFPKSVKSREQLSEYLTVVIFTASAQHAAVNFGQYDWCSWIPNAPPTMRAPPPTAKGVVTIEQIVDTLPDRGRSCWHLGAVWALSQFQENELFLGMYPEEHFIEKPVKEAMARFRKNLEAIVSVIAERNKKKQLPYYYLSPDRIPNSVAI
Summary of the method: (§2)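 Recombinant human 5-LO, semi-purified from a 40,000 × g lysate supernatant on ATP-agarose, diluted in ice-cold PBS with 1 mM EDTA and 1 mM ATP. Preincubated 10 min at 4 °C with compound or 0.1% DMSO, warmed 30 s at 37 °C, then started with 2 mM CaCl₂ plus 20 µM AA. Reaction 10 min at 37 °C, stopped with cold methanol, products by RP-HPLC. IC₅₀ from 4–5 concentrations.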

[3] = biological target: T2, Polyunsaturated fatty acid 5-lipoxygenase; test: Inhibition of 5-LOX in A23187-stimulated human blood PMNL assessed as reduction in lipoxygenase products formation in presence of arachidonic acid pre-incubated for 15 mins followed by stimulation with A23187 for 10 mins by RP-HPLC based cell based assay
Summary of the method: (§3)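 Human PMNL (5 × 10⁶ in 1 ml PBS pH 7.4, 1 mg/ml glucose, 1 mM CaCl₂), preincubated 15 min at 37 °C with compound or 0.1% DMSO, then stimulated 10 min at 37 °C with A23187, with or without AA. 5-LO products measured. Values are mean ± S.E. of 3–4 independent experiments. IC₅₀ read graphically from 4–5 concentrations.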

Homo sapiens [4] = species: Homo sapiens; test: Selectivity index, ratio of inhibition for […] in human blood PMNL to IC50 for 5-LOX in human blood PMNL
[5] = biological target: T2, Polyunsaturated fatty acid 5-lipoxygenase; test: Inhibition of 5-LOX in A23187-stimulated human blood PMNL assessed as reduction in lipoxygenase products formation pre-incubated for 15 mins followed by stimulation with A23187 for 10 mins by RP-HPLC based cell based assay; summary of the method: as §3
Homo sapiens [6] = species: Homo sapiens; test: Selectivity index, ratio of inhibition for 12-LOX in human blood PMNL to IC50 for 5-LOX in human blood PMNL
[7] = biological target: T3, Polyunsaturated fatty acid lipoxygenase ALOX12 (Homo sapiens) (UniProt P18054); test: Inhibition of 12-LOX in human blood PMNL assessed as remaining activity by measuring 12-HETE synthesis at 10 uM; summary of the method: as §1
T3 sequence (whole entry): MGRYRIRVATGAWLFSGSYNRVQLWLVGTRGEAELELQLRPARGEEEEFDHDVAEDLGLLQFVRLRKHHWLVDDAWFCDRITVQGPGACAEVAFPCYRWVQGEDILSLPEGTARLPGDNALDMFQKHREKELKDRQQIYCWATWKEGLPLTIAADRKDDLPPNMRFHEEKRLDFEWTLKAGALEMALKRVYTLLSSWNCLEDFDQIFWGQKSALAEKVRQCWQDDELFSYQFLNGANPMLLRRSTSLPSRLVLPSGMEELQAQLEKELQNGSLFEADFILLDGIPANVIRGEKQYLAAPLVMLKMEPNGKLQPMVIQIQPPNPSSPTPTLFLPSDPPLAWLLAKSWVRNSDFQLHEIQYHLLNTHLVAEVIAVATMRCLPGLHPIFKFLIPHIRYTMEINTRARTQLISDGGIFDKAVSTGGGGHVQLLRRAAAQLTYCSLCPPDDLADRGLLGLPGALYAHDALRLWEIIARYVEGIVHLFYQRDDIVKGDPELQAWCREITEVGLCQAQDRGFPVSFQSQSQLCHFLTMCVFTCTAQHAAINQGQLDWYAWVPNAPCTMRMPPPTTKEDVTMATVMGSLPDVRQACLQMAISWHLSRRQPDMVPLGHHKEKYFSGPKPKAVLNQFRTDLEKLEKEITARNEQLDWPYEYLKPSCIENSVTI

[8] = biological target: T4, Polyunsaturated fatty acid 5-lipoxygenase (Homo sapiens) (UniProt P09917); test: Inhibition of human recombinant 5-LOX expressed in Escherichia coli BL21 assessed as remaining activity at 10 uM incubated for 10 mins in presence of arachidonic acid by RP-HPLC based cell-free assay; summary of the method: as §2
T4 sequence (whole entry): T2 sequence (P09917 whole entry)

[9] = biological target: T4, Polyunsaturated fatty acid 5-lipoxygenase (Homo sapiens); test: Inhibition of 5-LOX in A23187-stimulated human blood PMNL assessed as remaining activity by measuring lipoxygenase products formation at 10 uM in presence of arachidonic acid pre-incubated for 15 mins followed by stimulation with A23187 for 10 mins by RP-HPLC based cell based assay; summary of the method: as §3
[10] = biological target: T4, Polyunsaturated fatty acid 5-lipoxygenase (Homo sapiens); test: Inhibition of 5-LOX in A23187-stimulated human blood PMNL assessed as remaining activity by measuring lipoxygenase products formation at 10 uM pre-incubated for 15 mins followed by stimulation with A23187 for 10 mins by RP-HPLC based cell based assay; summary of the method: as §3

Compound | Activity [1] [%] | IC50 [2] [µM] | IC50 [3] [µM] | Selectivity Index (Homo sapiens [4]) | IC50 [5] [µM] | Selectivity Index (Homo sapiens [6]) | Activity [7] [%] | Activity [8] [%] | Activity [9] [%] | Activity [10] [%]
CCCCCCCCCCC1=C(OC)C(OC)=CC(=O)C1=O | 148 | 0.13 | 0.07 | > 66 | 0.04 | > 66 | 133 | – | – | –
COC1=CC(=O)C(O)=C(C/C=C(\C)CCC=C(C)C)C1=O | 112 | > 10 | > 10 | – | 4.1 | – | 101 | 73.6 | 65.9 | –
CCCCCCC1=C(O)C(=O)C=C(O)C1=O | 89.8 | 4 | > 10 | – | > 10 | – | 105 | – | 79.9 | 134
CC(C)=CCC/C(C)=C/CC1=C(O)C(=O)C=C(O)C1=O | 92 | 1.8 | > 10 | – | > 10 | – | 80.5 | – | 81.9 | 114
CCCCC1=C(O)C(=O)C=C(O)C1=O | 82.3 | > 10 | > 10 | – | > 10 | – | 93.3 | 65.4 | 92.8 | 93.5
CCCCCCCCCCCCCCCC1=C(O)C(=O)C=C(O)C1=O | 103 | 0.23 | > 10 | – | 4.3 | – | 87.7 | – | 61.7 | –
CCCCCCCCC1=C(O)C(=O)C=C(OC)C1=O | 105 | 3 | > 10 | – | > 10 | – | 86.8 | – | 72.9 | 73.5
CCCCCCCCCCCCCCCCC1=C(O)C(=O)C=C(O)C1=O | 105 | 0.19 | > 10 | – | > 10 | – | 117 | – | 80.5 | 88
CCCCCCCCCCCCCCCCC1=C(O)C(=O)C=C(OC)C1=O | 119 | > 10 | 1.1 | – | 1 | – | 138 | 60.1 | – | –
CCCCCCCCC1=C(O)C(=O)C=C(O)C1=O | 88.9 | 0.38 | > 10 | – | > 10 | – | 75.7 | – | 80.1 | 53.5
CCCCC1=C(O)C(=O)C=C(OC)C1=O | 112 | > 10 | > 10 | – | > 10 | – | 91.2 | 70.5 | 95.7 | 86
CCCCC1=C(OC)C(OC)=CC(=O)C1=O | 129 | > 10 | 5.1 | – | 2.2 | – | 85.8 | 82.9 | – | –
CC(C)=CCC/C(C)=C/CC/C(C)=C/CC1=C(O)C(=O)C=C(O)C1=O | 95.2 | 2.5 | > 10 | – | > 10 | – | 78.3 | – | 66.6 | 85.8
CCCCCCC1=C(O)C(=O)C=C(OC)C1=O | 65.8 | > 10 | > 10 | – | > 10 | – | 44.5 | 71.1 | 64.1 | 68.9
CCCCCCCCCCCCCCCC1=C(OC)C(OC)=CC(=O)C1=O | 115 | 0.62 | > 10 | – | > 10 | – | 88.9 | – | 66.8 | 57.6
CCCCCCCCC1=C(OC)C(OC)=CC(=O)C1=O | 102 | 0.33 | 0.82 | – | 0.38 | – | 59.3 | – | – | –
CCCCCCCCCCCCC1=C(O)C(=O)C=C(O)C1=O | 65.1 | 0.17 | 3.9 | – | 4.6 | – | 90.6 | – | – | –
CCCCCCCCCCCCC1=C(O)C(=O)C=C(OC)C1=O | 116 | 0.74 | 1.1 | – | 0.56 | – | 148 | – | – | –
CCCCCCCCCCCCCC1=C(O)C(=O)C=C(OC)C1=O [Sorgoleone-364] | 88.1 | 0.92 | 2.3 | – | 0.77 | – | 73.2 | – | – | –
COC1=CC(=O)C(=O)C(C/C=C(\C)CC/C=C(\C)CCC=C(C)C)=C1OC | 174 | 0.3 | 0.1 | – | 0.15 | – | 211 | – | – | –
COC1=CC(=O)C(=O)C(C/C=C(\C)CCC=C(C)C)=C1OC | 125 | 0.6 | 0.39 | – | 0.38 | – | 72.8 | – | – | –
CCCCCCCCCCCCCCCCC1=C(OC)C(=O)C=C(OC)C1=O | 97.8 | 1.6 | 3.5 | – | > 10 | – | 121 | – | – | 80.1
